Assay results taken from ChEMBL document CHEMBL1687810, “Oritavancin disrupts membrane integrity of Staphylococcus aureus and vancomycin-resistant enterococci to effect rapid bacterial killing” (2010).
In brackets after ≈: the same amount, converted by molar mass. Activity calls are given as the source filed them.

Assays:
Staphylococcus aureus [1] = test: Induction of membrane depolarization in heterogeneous vancomycin-intermediate resistant Staphylococcus aureus ATCC 700698 at 16 ug/mL using DiSC3(5) dye by fluorimetric assay; format: functional, organism-based
Staphylococcus aureus [2] = test: Increase in membrane permeability in heterogeneous vancomycin-intermediate resistant Staphylococcus aureus ATCC 700698 at 16 ug/mL using SYTO9 staining by fluorimetric assay; format: functional, organism-based
Staphylococcus aureus [3] = test: Bactericidal activity against heterogeneous vancomycin-intermediate resistant Staphylococcus aureus ATCC 700698 at 16 ug/ml within 30 mins; format: functional, organism-based
Summary of the method: (§1)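 Short-duration time-kill of hVISA ATCC 700698 under conditions similar to the membrane assays, without polysorbate-80, with drug at 4, 8 or 16 μg/ml; viable counts as change in log CFU from time zero over 30 min. Bactericidal defined as ≥3 log CFU decrease; detection limit 200 CFU; three independent experiments.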

Staphylococcus aureus [4] = test: Antimicrobial activity against heterogeneous vancomycin-intermediate resistant Staphylococcus aureus ATCC 700698; format: functional
Staphylococcus aureus [5] = test: Induction of membrane depolarization in heterogeneous vancomycin-intermediate resistant Staphylococcus aureus ATCC 700698 using DiSC3(5) dye by fluorimetric assay; format: functional, organism-based
Staphylococcus aureus [6] = test: Increase in membrane permeability in heterogeneous vancomycin-intermediate resistant Staphylococcus aureus ATCC 700698 using SYTO9 staining by fluorimetric assay; format: functional, organism-based
Staphylococcus aureus [7] = test: Bactericidal activity against heterogeneous vancomycin-intermediate resistant Staphylococcus aureus ATCC 700698 assessed as reduction in bacterial count at 4 ug/ml within 30 mins; format: functional; summary of the method: as §1
Staphylococcus aureus [8] = test: Bactericidal activity against heterogeneous vancomycin-intermediate resistant Staphylococcus aureus ATCC 700698 assessed as reduction in bacterial count at 8 ug/ml within 30 mins; format: functional; summary of the method: as §1
Staphylococcus aureus [9] = test: Bactericidal activity against heterogeneous vancomycin-intermediate resistant Staphylococcus aureus ATCC 700698 assessed as reduction in bacterial count at 16 ug/ml within 30 mins; format: functional; summary of the method: as §1
Staphylococcus aureus [10] = test: Antimicrobial activity against vancomycin-intermediate resistant Staphylococcus aureus; format: functional
Staphylococcus aureus [11] = test: Antimicrobial activity against vancomycin-resistant Staphylococcus aureus; format: functional
Enterococcus = test: Antimicrobial activity against vancomycin-resistant Enterococcus; format: functional
Staphylococcus aureus [12] = test: Antimicrobial activity against heterogeneous vancomycin-intermediate resistant Staphylococcus aureus; format: functional

SMILES	Activity (Staphylococcus aureus [1])	Activity (Staphylococcus aureus [2])	Activity (Staphylococcus aureus [3])	MIC (Staphylococcus aureus [4])	Activity (Staphylococcus aureus [5])	Activity (Staphylococcus aureus [6])	log10cfu (Staphylococcus aureus [7])	log10cfu (Staphylococcus aureus [8])	log10cfu (Staphylococcus aureus [9])	MIC (Staphylococcus aureus [10])	MIC (Staphylococcus aureus [11])	MIC (Enterococcus)	MIC (Staphylococcus aureus [12])
CN[C@H](CC(C)C)C(=O)N[C@H]1C(=O)N[C@@H](CC(N)=O)C(=O)N[C@H]2C(=O)N[C@H]3C(=O)N[C@H](C(=O)N[C@H](C(=O)O)c4cc(O)cc(O)c4-c4cc3ccc4O)[C@H](O)c3ccc(c(Cl)c3)Oc3cc2cc(c3O[C@@H]2O[C@H](CO)[C@@H](O)[C@H](O)[C@H]2O[C@H]2C[C@](C)(N)[C@H](O)[C@H](C)O2)Oc2ccc(cc2Cl)[C@H]1O	inactive	inactive	inactive	–	–	–	–	–	–	–	–	–	–
CN[C@H](CC(C)C)C(=O)N[C@H]1C(=O)N[C@@H](CC(N)=O)C(=O)N[C@H]2C(=O)N[C@H]3C(=O)N[C@H](C(=O)N[C@H](C(=O)O)c4cc(O)cc(O)c4-c4cc3ccc4O)[C@H](O[C@H]3C[C@](C)(N)[C@@H](O)[C@H](C)O3)c3ccc(c(Cl)c3)Oc3cc2cc(c3O[C@@H]2O[C@H](CO)[C@@H](O)[C@H](O)[C@H]2O[C@H]2C[C@](C)(N)[C@@H](O)[C@H](C)O2)Oc2ccc(cc2Cl)[C@H]1O [CHLOROEREMOMYCIN]	inactive	inactive	inactive	1 µg/mL (≈ 0.628 µM)	–	–	–	–	–	–	–	–	–
CN[C@H](CC(C)C)C(=O)N[C@H]1C(=O)N[C@@H](CC(N)=O)C(=O)N[C@H]2C(=O)N[C@H]3C(=O)N[C@H](C(=O)N[C@H](C(=O)O)c4cc(O)cc(O)c4-c4cc3ccc4O)[C@H](O[C@H]3C[C@](C)(N)[C@@H](O)[C@H](C)O3)c3ccc(c(Cl)c3)Oc3cc2cc(c3O[C@@H]2O[C@H](CO)[C@@H](O)[C@H](O)[C@H]2O[C@H]2C[C@](C)(NCc3ccc(-c4ccc(Cl)cc4)cc3)[C@@H](O)[C@H](C)O2)Oc2ccc(cc2Cl)[C@H]1O [ORITAVANCIN]	–	–	–	1 µg/mL (≈ 0.558 µM)	Dose-dependent effect	Dose-dependent effect	>=3	>=3	>=3	0.25 µg/mL (≈ 0.139 µM)	0.25 µg/mL (≈ 0.139 µM)	0.25 µg/mL (≈ 0.139 µM)	0.25 µg/mL (≈ 0.139 µM)
